Experimental data pooled from the literature.
Protocols differ between the studies behind these lines.
Target: Serine/threonine-protein kinase DCLK3 (DCLK3, Homo sapiens, UniProt Q9C098)
One construct used (Q9C098 1-648): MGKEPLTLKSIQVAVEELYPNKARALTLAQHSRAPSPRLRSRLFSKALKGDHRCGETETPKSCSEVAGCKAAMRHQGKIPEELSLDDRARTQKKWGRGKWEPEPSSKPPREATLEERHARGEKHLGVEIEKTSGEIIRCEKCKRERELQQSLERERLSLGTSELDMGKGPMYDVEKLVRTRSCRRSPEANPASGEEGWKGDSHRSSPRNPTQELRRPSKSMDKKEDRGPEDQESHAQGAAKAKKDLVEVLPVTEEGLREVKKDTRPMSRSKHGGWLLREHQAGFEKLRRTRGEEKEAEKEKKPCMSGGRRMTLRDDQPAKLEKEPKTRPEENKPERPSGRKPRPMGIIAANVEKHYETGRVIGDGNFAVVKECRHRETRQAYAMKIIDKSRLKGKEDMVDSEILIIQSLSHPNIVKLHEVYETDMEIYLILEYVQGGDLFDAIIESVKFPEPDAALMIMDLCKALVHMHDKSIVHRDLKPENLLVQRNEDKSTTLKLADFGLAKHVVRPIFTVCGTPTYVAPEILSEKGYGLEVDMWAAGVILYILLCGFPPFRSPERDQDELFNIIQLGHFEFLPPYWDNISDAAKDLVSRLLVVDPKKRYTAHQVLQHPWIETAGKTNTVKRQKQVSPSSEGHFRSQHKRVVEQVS

`CN(C)c1nccc(-c2cnc3ncccn23)n1` has a remaining binding of 76% (binding; 1 µM).
The remaining binding of `O=C(N1CCS(=O)(=O)CC1)N1C[C@H](c2ccc(OC(F)(F)F)cc2)C[C@H](c2nc(C3CC3)no2)C1` is reported as 100% (cell-free assay, competition with immobilised ligand; 1 µM).
`O=C(NCC1CCOCC1)c1n[nH]cc1NC(=O)c1c(F)cccc1F` gave a remaining binding of 61% (binding, competition with immobilised ligand; 1 µM).
`C[C@H](c1cccc(C#N)c1)n1cc(Cl)cc(C(N)=O)c1=N` gave a remaining binding of 99% (cell-free assay, competition with immobilised ligand; 1 µM).
`O=C(c1ccc(Nc2ncc(Cl)c(-c3ccc(Cl)s3)n2)cc1)N1CCC(N2CCCC2)CC1` has a remaining binding of 14% (binding, competition with immobilised ligand; 1 µM).
For `c1cnn2ncc(-c3ccnc(N4CCC45COC5)n3)c2c1`, the remaining binding was 100% (binding; 1 µM).
`C=CC(=O)N1CCC(C(=O)NCC(=O)N2CCN(c3nc(-c4cnc(N)nc4C(F)F)nc(N4CCOCC4)n3)CC2)CC1` has a remaining binding of 96% (binding, competition with immobilised ligand; 1 µM).
The remaining binding of `O=C(NCCCN1CCOCC1)c1ccc(Nc2ncc(Cl)c(-c3ccc(Cl)s3)n2)cc1` is reported as 1.9% (binding, competition with immobilised ligand; 1 µM).
`N[C@H]1CCN(c2nccc(-c3cnn4ncccc34)n2)C1` gave a remaining binding of 100% (binding; 1 µM).
`CN(C)c1ncnc(-c2ccc3nc(Nc4cc(CN5CCN(C(=O)CC(F)(F)F)CC5)ccn4)[nH]c3c2)c1Cl` has a remaining binding of 92% (cell-free assay, competition with immobilised ligand; 1 µM).
The remaining binding of `O=C(NCCCN1CCOCC1)c1ccc(Nc2nccc(-c3cc4ccccc4s3)n2)cc1` is reported as 0.4% (binding, competition with immobilised ligand; 1 µM).
The remaining binding of `CN(C)c1ncc(F)c(-c2cnn3ncccc23)n1` is reported as 100% (binding; 1 µM).
For `COc1cnc(Nc2cccc(S(N)(=O)=O)c2)nc1N1CCN(c2ccccc2)C(=O)C1`, the remaining binding was 100% (binding, competition with immobilised ligand; 1 µM).
`CCCCN(CCCC)C(=O)CN1C[C@@H](c2cc(OC)c3c(c2)OCO3)[C@H](C(=O)O)[C@H]1CC(C)(C)CCC` gave a remaining binding of 100% (cell-free assay, competition with immobilised ligand; 1 µM).
With `COc1cnc(Nc2cccc(S(N)(=O)=O)c2)nc1N1CCN(c2ccccc2)CC1` the remaining binding was 71% (binding, competition with immobilised ligand; 1 µM).
The remaining binding of `COc1ccnn2ncc(-c3ccnc(N(C)C)n3)c12` is reported as 100% (binding; 1 µM).
`CNC(=O)c1ccc(Nc2ncc(C(F)(F)F)c(NCc3nccnc3N(C)S(C)(=O)=O)n2)cc1` has a remaining binding of 67% (cell-free assay, competition with immobilised ligand; 0.1 µM).
With `FC(F)(F)Oc1cccc(-c2cnc3ccc(-c4ccncc4)nn23)c1` the remaining binding was 100% (cell-free assay, competition with immobilised ligand; 5 µM).
For `C[C@@H]1CCN(c2nccc(-c3cnn4ncccc34)n2)C1`, the remaining binding was 100% (binding; 1 µM).
`CC(C)(O)c1cncc(-c2nc3ccc(F)cc3n2C2CC2)c1` has a remaining binding of 100% (cell-free assay, competition with immobilised ligand; 1 µM).
For `c1cncc(-c2cccc(Nc3nccc(NC4CCCCC4)n3)c2)c1`, the remaining binding was 80% (binding, competition with immobilised ligand; 10 µM).
